Assay results reported in ChEMBL document CHEMBL1687793, “Complementation of a Saccharomyces cerevisiae ERG11/CYP51 (sterol 14α-demethylase) doxycycline-regulated mutant and screening of the azole sensitivity of Aspergillus fumigatus isoenzymes CYP51A and CYP51B” (2010).
Values after ≈ are worked out from the molar mass of the structure shown.

Columns and labels:
Assay type in all cases: functional
[1] = tested on: Saccharomyces cerevisiae; experiment: Antimicrobial activity against Saccharomyces cerevisiae YUG37 transformed with plasmid carrying cyp51B gene with doxycycline-regulatable promoter by broth dilution method in presence of doxycycline
How it was run: (§1)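 CLSI M27-A2 broth microdilution in induction medium (galactose plus raffinose, 2%) containing 5 μg ml−1 doxycycline. Inoculum 2.5 × 10^3 cells ml−1. Final fluconazole 0.031–16 μg ml−1; clotrimazole, itraconazole and posaconazole 0.004–2.0 μg ml−1. Plates incubated at 30°C and scored at 72 h. MIC is the lowest concentration giving ≥80% growth inhibition versus drug-free control wells.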

[2] = tested on: Saccharomyces cerevisiae; experiment: Antimicrobial activity against Saccharomyces cerevisiae YUG37 transformed with plasmid carrying cyp51A gene with doxycycline-regulatable promoter by broth dilution method in presence of doxycycline; how it was run: as §1
[3] = tested on: Saccharomyces cerevisiae; experiment: Antimicrobial activity against Saccharomyces cerevisiae YUG37 transformed with plasmid carrying cyp51A gene in reverse orientation without doxycycline-regulatable promoter by broth dilution method
How it was run: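 Reverse-oriented cyp51A control strain tested in galactose/raffinose medium without doxycycline. Otherwise CLSI M27-A2 broth microdilution with inoculum 2.5 × 10^3 cells ml−1. Incubated at 30°C and read at 72 h. MIC is the lowest concentration giving ≥80% growth inhibition relative to control wells.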

[4] = tested on: Saccharomyces cerevisiae; experiment: Ratio of MIC for Saccharomyces cerevisiae YUG37 transformed with plasmid carrying cyp51A gene with compound-regulatable promoter to MIC for Saccharomyces cerevisiae YUG37 transformed with plasmid carrying cyp51B gene with compound-regulatable promoter
[5] = tested on: Saccharomyces cerevisiae; experiment: Induction of ergosterol production in Saccharomyces cerevisiae YUG37 transformed with plasmid carrying cyp51A gene in reverse orientation without doxycycline-regulatable promoter by GC-MS analysis
How it was run: (§2)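 The control was YUG37-erg11 transformed with pYES2.1 carrying reverse-oriented cyp51A, in triplicate. It was cultured 72 h (30°C, 180 rpm) in galactose/raffinose (2%) YM either with 5 μg ml−1 doxycycline or without doxycycline. GC-MS sterol profiling gave mean % of sterol composition (SD).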

[6] = tested on: Saccharomyces cerevisiae; experiment: Induction of ergosterol production in Saccharomyces cerevisiae YUG37 transformed with plasmid carrying cyp51A gene with compound-regulatable promoter by GC-MS analysis
How it was run: (§3)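 YUG37-erg11 yeast (native ERG11 under a doxycycline-regulatable promoter) carrying pYES2.1 with intronless A. fumigatus cyp51A or cyp51B. Single colonies, triplicate constructs, were grown in YM with 2% galactose/raffinose plus 5 μg ml−1 doxycycline for 72 h at 30°C and 180 rpm. Sterols were analysed by GC-MS and reported as mean % of sterol composition (SD).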

[7] = tested on: Saccharomyces cerevisiae; experiment: Induction of lanosterol/obtusifoliol production in Saccharomyces cerevisiae YUG37 transformed with plasmid carrying cyp51B gene with compound-regulatable promoter by GC-MS analysis; how it was run: as §3
[8] = tested on: Saccharomyces cerevisiae; experiment: Induction of 4,14alpha-dimethylcholesta 8,24-dienol production in Saccharomyces cerevisiae YUG37 transformed with plasmid carrying cyp51A gene in reverse orientation without doxycycline-regulatable promoter by GC-MS analysis; how it was run: as §2
[9] = tested on: Saccharomyces cerevisiae; experiment: Induction of 14alpha-Methylergosta 8,24-dien- 3beta-6alpha-diol production in Saccharomyces cerevisiae YUG37 transformed with plasmid carrying cyp51A gene in reverse orientation without doxycycline-regulatable promoter by GC-MS analysis; how it was run: as §2
[10] = tested on: Saccharomyces cerevisiae; experiment: Induction of 14alpha-Methylergosta 8,24-dien- 3beta-6alpha-diol production in Saccharomyces cerevisiae YUG37 transformed with plasmid carrying cyp51B gene with compound-regulatable promoter by GC-MS analysis; how it was run: as §3
[11] = tested on: Saccharomyces cerevisiae; experiment: Induction of 4alpha-methylfecosterol production in Saccharomyces cerevisiae YUG37 transformed with plasmid carrying cyp51A gene with compound-regulatable promoter by GC-MS analysis; how it was run: as §3
[12] = tested on: Saccharomyces cerevisiae; experiment: Induction of 14alpha-Methylergosta 8,24-dien- 3beta-6alpha-diol production in Saccharomyces cerevisiae YUG37 transformed with plasmid carrying cyp51A gene with compound-regulatable promoter by GC-MS analysis; how it was run: as §3
[13] = tested on: Saccharomyces cerevisiae; experiment: Induction of lanosterol/obtusifoliol production in Saccharomyces cerevisiae YUG37 transformed with plasmid carrying cyp51A gene in reverse orientation without doxycycline-regulatable promoter by GC-MS analysis; settings: in the assay text read “with doxycycline-regulatable promoter” for “without doxycycline-regulatable promoter”; how it was run: as §2
[14] = tested on: Saccharomyces cerevisiae; experiment: Induction of lanosterol/obtusifoliol production in Saccharomyces cerevisiae YUG37 transformed with plasmid carrying cyp51A gene with compound-regulatable promoter by GC-MS analysis; how it was run: as §3
[15] = tested on: Saccharomyces cerevisiae; experiment: Induction of ergosterol production in Saccharomyces cerevisiae YUG37 transformed with plasmid carrying cyp51B gene with compound-regulatable promoter by GC-MS analysis; how it was run: as §3
[16] = tested on: Saccharomyces cerevisiae; experiment: Induction of 4alpha-methylfecosterol production in Saccharomyces cerevisiae YUG37 transformed with plasmid carrying cyp51A gene in reverse orientation without doxycycline-regulatable promoter by GC-MS analysis; how it was run: as §2
[17] = tested on: Saccharomyces cerevisiae; experiment: Induction of 4,14alpha-dimethylcholesta 8,24-dienol production in Saccharomyces cerevisiae YUG37 transformed with plasmid carrying cyp51B gene with compound-regulatable promoter by GC-MS analysis; how it was run: as §3
[18] = tested on: Saccharomyces cerevisiae; experiment: Induction of 4alpha-methylfecosterol production in Saccharomyces cerevisiae YUG37 transformed with plasmid carrying cyp51B gene with compound-regulatable promoter by GC-MS analysis; how it was run: as §3
[19] = tested on: Saccharomyces cerevisiae; experiment: Induction of 4,14alpha-dimethylcholesta 8,24-dienol production in Saccharomyces cerevisiae YUG37 transformed with plasmid carrying cyp51A gene with compound-regulatable promoter by GC-MS analysis; how it was run: as §3

C[C@@H](c1ncncc1F)[C@](O)(Cn1cncn1)c1ccc(F)cc1F [VORICONAZOLE] gave an MIC [1] of 0.004 µg/mL, an MIC [2] of 0.004 µg/mL and an MIC [3] of 0.004 µg/mL (≈ 0.0115 µM).
OC(Cn1cncn1)(Cn1cncn1)c1ccc(F)cc1F [FLUCONAZOLE] was tested, and the MIC [1] was 0.5 µg/mL, the MIC [2] was 8 µg/mL and the Ratio [4] was 16. The MIC [3] was 0.25 µg/mL (≈ 0.816 µM).
In the case of Clc1ccccc1C(c1ccccc1)(c1ccccc1)n1ccnc1 [CLOTRIMAZOLE], the MIC [1] is reported as 0.016 µg/mL, the MIC [2] is reported as 0.016 µg/mL and the MIC [3] is reported as 0.016 µg/mL (≈ 0.0464 µM).
Compound CCC(C)n1ncn(-c2ccc(N3CCN(c4ccc(OCC5COC(Cn6cncn6)(c6ccc(Cl)cc6Cl)O5)cc4)CC3)cc2)c1=O (stereo unspecified) [ITRACONAZOLE] has an MIC [1] of 0.125 µg/mL, an MIC [2] of 0.125 µg/mL and an MIC [3] of 0.031 µg/mL (≈ 0.0439 µM).
CC[C@@H]([C@H](C)O)n1ncn(-c2ccc(N3CCN(c4ccc(OC[C@@H]5CO[C@@](Cn6cncn6)(c6ccc(F)cc6F)C5)cc4)CC3)cc2)c1=O [POSACONAZOLE] showed an MIC [1] of 0.063 µg/mL, an MIC [2] of 0.063 µg/mL and an MIC [3] of 0.063 µg/mL (≈ 0.0899 µM).
In the case of C[C@H]1c2cccc(O)c2C(=O)C2=C(O)[C@]3(O)C(=O)C(C(N)=O)=C(O)[C@@H](N(C)C)[C@@H]3[C@@H](O)[C@@H]21.O [DOXYCYCLINE], the Activity [5] is reported as 4%, the Activity [6] is reported as 40.8% and the Activity [7] is reported as 45.4%. For the same compound, the Activity [8] was 3.3%, the Activity [9] was 51.1% and the Activity [10] was 10.5%. The Activity [11] was 2%, the Activity [12] was 20.5% and the Activity [13] was 40.6%. For the same compound, the Activity [14] was 34.1%, the Activity [15] was 39.5% and the Activity [16] was 1.9%. It also gave an Activity [17] of 2.9%, an Activity [18] of 1.7% and an Activity [19] of 2.6%.
